Bioassay records: PubChem, Johns Hopkins Ion Channel Center
TRPC4 inh: blocks the mouse TRPC4 cation channel. Q9QUQ5. HEK293 TRPC4beta/mu-opioid, DAMGO-evoked Fluo4 calcium flux; hits give low values. B-score at 10 µM. 300,000 compounds, 0.39% hits;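 active = B-score over 3 SD under the library average, no early fluorescence shift, positive overall ratio signal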
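Test system – stable TRPC4beta/mu-opioid receptor HEK293 cells · Probe or stimulus – DAMGO, a submaximal dose followed by a maximal one · Dosing – one concentration per compound · Signal – Fluo4 calcium fluorescence by kinetic imaging, 5 s 1 Hz baseline · Evaluation – per-well B score of integrated baseline-normalized Fluo4 ratio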
Kir21 inh: Kir2.1 (mouse) channel inhibition; 310,000 compounds, 0.85% hits; P35561; HEK293-Kir2.1, FluxOR thallium flux fluorescence; hits give low values; B-score at 10 µM;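 active = fluorescence ratio B-score at or below minus 3 SD of library scores, with starting-brightness B-score within 2 SD, cut at about -4.2 in these data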;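 also: channel flux triggered by added potassium and thallium sulfate stimulus; B-score of peak minus minimum fluorescence over baseline after thallium stimulus; more negative B-score means stronger Kir2.1 block with less thallium influx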
TRPC6 inhibitor: inhibitors of mouse TRPC6 channel; Q61143; HEK293-TRPC6, membrane potential dye, ACh-evoked depolarization; hits give low values; B-score at 10 µM; 310,000 compounds, 1.1% hits;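 active = B-score under library mean minus 3 SD, initial fluorescence not abnormally high, positive integrated signal ratio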;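 also: B-score derived from integrated fluorescence ratio over the kinetic read; more negative B-score means stronger inhibition of depolarization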
Target sequence (Q61143 whole entry, looked up): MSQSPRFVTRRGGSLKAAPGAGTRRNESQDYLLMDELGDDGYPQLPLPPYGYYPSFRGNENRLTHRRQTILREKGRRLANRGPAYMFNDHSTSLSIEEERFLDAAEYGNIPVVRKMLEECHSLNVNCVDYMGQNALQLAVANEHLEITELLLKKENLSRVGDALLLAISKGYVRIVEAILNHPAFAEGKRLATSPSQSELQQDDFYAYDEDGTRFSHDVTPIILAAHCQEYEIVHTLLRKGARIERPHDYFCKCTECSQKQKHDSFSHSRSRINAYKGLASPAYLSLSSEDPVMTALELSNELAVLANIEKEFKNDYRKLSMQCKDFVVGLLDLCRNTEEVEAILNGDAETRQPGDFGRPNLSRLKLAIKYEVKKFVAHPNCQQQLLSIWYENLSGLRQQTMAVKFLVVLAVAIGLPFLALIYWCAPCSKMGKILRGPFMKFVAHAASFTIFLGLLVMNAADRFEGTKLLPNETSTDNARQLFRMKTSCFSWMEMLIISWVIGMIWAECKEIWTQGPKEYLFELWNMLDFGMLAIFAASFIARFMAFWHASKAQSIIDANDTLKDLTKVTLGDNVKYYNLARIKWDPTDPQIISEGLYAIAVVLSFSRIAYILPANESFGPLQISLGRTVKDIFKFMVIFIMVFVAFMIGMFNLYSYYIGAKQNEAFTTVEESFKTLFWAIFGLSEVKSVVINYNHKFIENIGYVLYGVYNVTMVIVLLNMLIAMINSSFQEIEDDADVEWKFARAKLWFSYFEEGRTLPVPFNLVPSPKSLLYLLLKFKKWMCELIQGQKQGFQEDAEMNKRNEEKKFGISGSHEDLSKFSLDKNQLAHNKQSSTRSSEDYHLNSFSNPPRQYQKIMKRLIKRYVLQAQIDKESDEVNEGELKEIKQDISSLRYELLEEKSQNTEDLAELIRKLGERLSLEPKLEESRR
TRPC4 PAM: allosterically enhances the mouse TRPC4 cation channel; HEK293 TRPC4beta/mu-opioid, DAMGO EC20, Fluo-4 Ca2+ flux; hits give high values; B-score at 10 µM; 310,000 compounds, 0.42% hits; AID 2227;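 active = B-score of calcium response area above 5 SD of library B-scores, with initial fluorescence ratio within 5 SD of library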;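 also: B-score of integrated fluorescence ratio over time as area under calcium response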
TRPC4 agonist: activators of mouse TRPC4 channel; Q9QUQ5; AID 2237; B-score at 10 µM; HEK293 TRPC4beta/mu-opioid, Fluo4 calcium fluorescence; hits give high values; 310,000 compounds, 0.49% hits;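 active = B-score above 5 SD of library B-scores, and initial fluorescence ratio not above library mean plus 5 SD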;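 also: positive B-score marks a calcium rise read as TRPC4 activation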
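System: HEK293 cells stably co-expressing mouse TRPC4beta and mu-opioid receptor; Schedule: Fluo4 dye loading 45 min at room temperature, 110 s recording; Detection: Fluo4 fluorescence, kinetic; Evaluation: B-scored integrated calcium fluorescence ratio; Controls: buffer (low) and maximal DAMGO (high).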
TRPC6 activator: mouse TRPC6 channel activation. HEK293-TRPC6 membrane potential dye fluorescence; hits give high values. Q61143. B-score at 10 µM. AID 2550. 310,000 compounds, 0.13% hits;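 active = B-score of the integrated fluorescence ratio above library mean plus 3 SD, and starting fluorescence ratio within library mean plus 5 SD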;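 also: higher score means more depolarization so channel activation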
TRPC4 sel inh 2: second selectivity test of TRPC6 inhibitors: effect on mouse TRPC4; shares compounds with TRPC6 inhibitor; HEK293 TRPC4/MOR, membrane potential dye fluorescence; channel activated by saturating DAMGO dose; inhibition, % at 10 µM; 920 compounds, 42% hits; AID 2776;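 active = compounds whose fluorescence signal differed from control wells by over 3 SD, either direction, in both duplicate plates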
TRPC4 spec: mouse TRPC4 off-target activity of TRPC6 inhibitors. shares compounds with TRPC6 inhibitor. 920 compounds, 61% hits. HEK293 TRPC4/mu-opioid, membrane potential fluorescence. activity change, negative = inhibition, % at 10 µM. AID 2777;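 active = rise or fall in signal beyond 3 SD of buffer-only wells in both replicate plates, either sign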;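 also: integrated kinetic ratio of fluorescence range over baseline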
HEK293 MPD ctr 2-1: second counter-screen for TRPC6 inhibitors: parental HEK293 cells; shares compounds with TRPC6 inhibitor; parental HEK293 membrane potential dye fluorescence; maximal acetylcholine challenge after compound addition; signal change vs control, % at 10 µM; 920 compounds, 31% hits; AID 2779;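 active = membrane potential signal moving either way by over 3 SD of the maximum-effect control, in both duplicate plates, meaning non-specific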
HEK293 MPD ctr-1: checks TRPC6 inhibitor effects in parental HEK293 cells. AID 2780. parental HEK293 membrane potential dye fluorescence. 920 compounds, 60% hits. membrane potential signal change, % at 10 µM. shares compounds with TRPC6 inhibitor;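 active = membrane potential signal shifting up or down by more than 3 SD of buffer-only wells, on both duplicate plates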
HEK293 MPD ctr-2: checks TRPC6 modulator effects in parental HEK293 cells. shares compounds with TRPC6 inhibitor. membrane potential dye fluorescence. membrane potential signal change, % at 10 µM. 2,400 compounds, 51% hits. AID 488924;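 active = membrane potential signal moves up or down beyond 5 SD from buffer-only wells, on both duplicate plates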
HEK293 MPD ctr 2-2: second check of TRPC6 modulator effects in parental HEK293 cells; 2,400 compounds, 14% hits; shares compounds with TRPC6 inhibitor; inhibition, % at 10 µM; AID 488926; membrane potential dye fluorescence; after compound, maximal acetylcholine stimulation;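 active = membrane potential signal drops by more than 5 SD from the mean control signal, in both duplicate plates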;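 also: plate controls were acetylcholine ECmax control wells for no effect and buffer only wells for full effect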
TRPC4 ctr mod: mouse TRPC4 off-target activity of TRPC6 modulators | 2,400 compounds, 69% hits | percent change from control (negative = decrease, positive = increase), % at 10 µM | HEK293 TRPC4/mu-opioid, membrane potential fluorescence | shares compounds with TRPC6 inhibitor | AID 488927;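 active = membrane potential signal moved up or down beyond 5 SD of buffer control wells, in both duplicate plates, actives on both sides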;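 also: plate controls were assay buffer wells for no effect and DAMGO maximal-effect wells for full effect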
TRPC4 ctr inh 2: second selectivity test of TRPC6 modulators against mouse TRPC4; shares compounds with TRPC6 inhibitor; HEK293 TRPC4/mu-opioid, membrane potential dye fluorescence; stimulated with maximal-effect DAMGO; inhibition, % at 10 µM; 2,400 compounds, 55% hits;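 active = drop in membrane potential signal beyond 5 SD of the control wells in both duplicate plates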;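 also: TRPC4 counter screen for TRPC6 hits run under conditions tuned for TRPC6 not TRPC4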
TRPC6 inh conf: confirmation of mouse TRPC6 inhibitors. shares compounds with TRPC6 inhibitor. HEK293-TRPC6, membrane potential dye, ACh-evoked depolarization. inhibition, % at 10 µM. 3,300 compounds, 43% hits. AID 488960;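 active = fluorescence ratio falls more than 5 SD below the full-stimulation control mean, in both duplicate runs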;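 also: integrated fluorescence ratio of peak minus minimum over baseline after agonist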
TRPC6 act conf: mouse TRPC6 activator confirmation. activation, % at 10 µM. HEK293-TRPC6 membrane potential dye fluorescence, FDSS. 2,800 compounds, 11% hits. shares compounds with TRPC6 inhibitor;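 active = ratio signal rise beyond 5 SD above unstimulated control wells' mean, seen in both duplicate runs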;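 also: plate controls were buffer EC0 wells for no effect and acetylcholine ECmax response for full effect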
* hit, by the source's call; i = inactive; / = no result given. Most compounds without a hit are left out; they make up all but 2.9% or so of the library.

SMILES	TRPC4 inh	Kir21 inh	TRPC6 inhibitor	TRPC4 PAM	TRPC4 agonist	TRPC6 activator	HEK293 MPD ctr-2	HEK293 MPD ctr 2-2	TRPC4 ctr mod	TRPC4 ctr inh 2	TRPC6 inh conf	TRPC6 act conf	others
CCN1C(=O)c2ccccc2S(=O)(=O)c2ccc(C(=O)NCCOC)cc21	i	0.74	i	i	i	i	/	/	/	/	/	/
COc1ccc(-c2csc(N(CCCN(C)C)C(=O)c3ccccc3C)n2)cc1	i	-0.19	-8.9*	i	i	i	/	/	/	/	62%*	i	TRPC4 sel inh 2=43%*;TRPC4 spec=i;HEK293 MPD ctr 2-1=i;HEK293 MPD ctr-1=i
CC(C)C(NC(=O)c1c(F)cccc1F)C(=O)NCC(c1ccccc1)N(C)C (stereo unspecified)	i	-1	-5.1*	i	i	i	i	i	55%*	58%*	i	/
COC(=O)c1cn(Cc2cc(OC)ccc2OC)cc(F)c1=O	i	0.99	-5.3*	i	i	i	i	i	i	i	i	i
CC1CCN(C(=O)COC(=O)c2ccc3c(c2)OCO3)CC1	i	1.4	i	i	i	i	/	/	/	/	/	/
COc1ccc(C(=S)N2CCOCC2)cc1OC(=O)c1ccccc1	i	-1.6	i	i	i	i	/	/	/	/	/	/
N=c1c2c(n(Cc3ccc(F)cc3)c3c1CCC3)CCCC2	i	0.58	-5.4*	i	i	i	-188%*	i	-30%*	30%*	i	i
CCCc1cc(=O)[nH]c(SCC(=O)Nc2oc(C)c3c(C)n[nH]c(=O)c23)n1	i	-0.06	i	i	i	i	/	/	/	/	/	/
O=C(NC(=S)NC1CCSC1=O)c1cccs1 (stereo unspecified)	i	-0.79	-6.4*	i	i	i	i	i	i	i	i	i
CN1CCc2c(sc3c2C(=O)NC(c2cccs2)N3)C1 (stereo unspecified)	i	2	i	i	i	i	/	/	/	/	/	/
CC(=O)NCCOc1cccc2ccccc12	i	0.93	i	i	i	i	/	/	/	/	/	/
CC1=NN(c2ccccc2)C(=O)/C1=C\c1c(C)[nH]n(-c2ccccc2)c1=O	i	1.6	i	i	i	i	/	/	/	/	/	/
COc1ccc(CNC(=O)c2cc(-c3ccncc3)nc3c(C)cc(C)cc23)cc1OC	i	0.94	i	i	i	i	/	/	/	/	/	/
Cc1ccc(C)c(OC(=O)c2cccnc2Cl)c1C	i	-0.01	-6.2*	i	i	i	i	i	i	i	i	i
Cc1ccc(-c2csc(N=C(N)N)n2)c(C)c1	i	-8.3*	-5.5*	i	i	i	94%*	i	12%*	52%*	i	/
CCOc1ccc(NCc2nnc(SCc3ccc(Cl)cc3)n2-c2ccccc2)cc1	i	-2.2	i	i	i	i	/	/	/	/	/	/
COC(=O)c1ccc(NC(=O)c2cc[n+](Cc3ccccc3)cc2)cc1	i	-0.97	i	i	i	i	/	/	/	/	/	/
COc1ccc(-n2c(SCCNCCO)nc3sc4c(c3c2=O)CCCC4)cc1	i	-0.16	-5.2*	i	i	i	-142%*	i	-34%*	74%*	52%*	i
Cc1cc(N2CCC(C)CC2)c(F)cc1[N+](=O)[O-]	i	0.19	i	i	i	i	/	/	/	/	/	/
CCOc1cc2nc(-c3ccc(OC)c(OC)c3)nc(N3CCOCC3)c2cc1OC	i	2.9	i	i	i	i	/	/	/	/	/	/
N=c1c2c(-c3ccccc3)c(-c3ccccc3)oc2ncn1CCN1CCOCC1	i	-2.3	i	i	i	i	/	/	/	/	/	/
Cc1cccn2c(=O)c3cc(C(=O)NCc4ccco4)c(=N)n(C(C)C)c3nc12	i	-0.12	-8.1*	i	i	i	/	/	/	/	i	i	TRPC4 sel inh 2=i;TRPC4 spec=-31%*;HEK293 MPD ctr 2-1=i;HEK293 MPD ctr-1=-446%*
OCCCn1c(-c2ccccc2)csc1=Nc1ccccc1	i	0.25	-5.8*	i	i	i	382%*	141%*	76%*	i	126%*	/
CCOC(=O)c1c(NC(=O)c2ccc(S(=O)(=O)N(C)CC3CCCO3)cc2)sc2c1CCN(C)C2 (stereo unspecified)	i	-2.2	-5.2*	i	i	i	167%*	i	-30%*	i	i	i
CCSc1nnc(NC(=O)COc2ccc3ccccc3c2)s1	i	3	i	i	i	i	/	/	/	/	/	/
CCOc1ccc(NC(=S)N(CCCN2CCCC2)Cc2cccn2Cc2ccc(Cl)cc2)cc1	i	-3	-5.2*	i	i	i	i	i	i	53%*	i	i
